# Source: ChEMBL document CHEMBL4033782, “Structural Modification of Natural Product Tanshinone I Leading to Discovery of Novel Nitrogen-Enriched Derivatives with Enhanced Anticancer Profile and Improved Drug-like Properties” (J Med Chem, 2018)
# Calls of active or inactive are those of the source. No cut-off for these calls is given here.
# Experiments:
# [1] = test system: KB; test: Antiproliferative activity against human KB cells after 72 hrs by sulforhodamine B assay; format: functional, cell-based
# Method in brief: (§1)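 Cells grown in ATCC-specified medium with 10% heat-inactivated FBS, penicillin/streptomycin and 10 mM Hepes, at 37 °C under 5% CO2. Seeded, cultured overnight, then exposed to gradient concentrations for 72 h. Growth read by SRB staining; inhibition % = [1−(A450 treated/A450 control)]×100. IC50 obtained by the Logit method from independent experiments.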
# [2] = Antiproliferative activity against human KB/VCR cells after 72 hrs by sulforhodamine B assay; format: functional, cell-based; method in brief: as §1
# [3] = Aqueous solubility of the compound in pH 7.5 Tris buffer after 24 hrs by HPLC method; format: physicochemical
# [4] = Half life in human liver microsomes at 0.1 uM up to 60 mins by LC-MS/MS analysis; format: ADME, microsome
# Method in brief: (§2)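 Compound at 0.1 μM final (0.01% DMSO, 0.005% BSA) incubated at 37 °C with human, rat or mouse liver microsomes (0.33 mg/mL protein) in 0.1 M Tris/HCl pH 7.4, with 5 mM MgCl2 and 1 mM NADPH. Samples taken at 0, 7, 17, 30 and 60 min, quenched by methanol precipitation, centrifuged, and parent measured by LC-MS/MS. T1/2 and Clint derived.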
# [5] = Half life in rat liver microsomes at 0.1 uM up to 60 mins by LC-MS/MS analysis; format: ADME, microsome; method in brief: as §2
# [6] = Half life in mouse liver microsomes at 0.1 uM up to 60 mins by LC-MS/MS analysis; format: ADME, microsome; details: liver microsomes; method in brief: as §2
# [7] = test system: Liver; test: Intrinsic clearance in human liver microsomes assessed as per mg protein up to 60 mins by LC-MS/MS analysis; format: ADME, microsome; details: 1 h; method in brief: as §2
# [8] = test system: Liver; test: Intrinsic clearance in rat liver microsomes assessed per mg protein up to 60 mins by LC-MS/MS analysis; format: ADME, microsome; details: 1 h
# Method in brief: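 Liver microsomes (0.33 mg/mL protein) in 0.1 M Tris/HCl pH 7.4 with 5 mM MgCl2, 1 mM NADPH, compound at 0.1 μM final (0.01% DMSO, 0.005% BSA), 37 °C; samples at 0, 7, 17, 30, 60 min quenched in methanol, centrifuged, LC-MS/MS; T1/2 and Clint per g protein derived.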
# [9] = test system: Liver; test: Intrinsic clearance in mouse liver microsomes assessed per mg protein up to 60 mins by LC-MS/MS analysis; format: ADME, microsome; details: 1 h; method in brief: as §2
# [10] = test system: HCT-116; test: Induction of apoptosis in human HCT116 cells after 48 hrs by Annexin V-FITC/propidium iodide staining-based FACS analysis; format: functional, cell-based
# [11] = test system: HCT-116; test: Induction of apoptosis in human HCT116 cells assessed as cleavage of PARP after 48 hrs by Western blot analysis; format: functional, cell-based
# Method in brief: (§3)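 HCT116 cells, with or without a 1 h pretreatment with 20 μM Z-VAD-FMK, exposed for 48 h. Lysed on ice in Hepes/NaCl/Triton X-100 buffer with protease/phosphatase inhibitors and clarified at 12,000×g. Equal protein run by SDS-PAGE, blotted to nitrocellulose, probed overnight at 4 °C for PARP, caspase 3, caspase 7 and β-actin. HRP secondaries, ECL detection.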
# [12] = test system: HCT-116; test: Induction of apoptosis in human HCT116 cells assessed as activation of caspase 3/7 after 48 hrs by Western blot analysis; format: functional, cell-based; method in brief: as §3
# [13] = test system: HCT-116; test: Induction of apoptosis in human HCT116 cells pretreated with Z-VAD-FMK pan-caspase inhibitor for 1 hr assessed as cleavage of PARP at 0.5 to 2 uM after 48 hrs by Western blot analysis; format: functional, cell-based; method in brief: as §3
# [14] = test system: HCT-116; test: Induction of apoptosis in human HCT116 cells pretreated with Z-VAD-FMK pan-caspase inhibitor for 1 hr assessed as activation of caspase 3/7 at 0.5 to 2 uM after 48 hrs by Western blot analysis; format: functional, cell-based; method in brief: as §3
# [15] = test system: HCT-116; test: Antitumor activity against human HCT116 cells xenografted in BALB/C nude mouse assessed as tumor growth inhibition at 10 mg/kg, iv once daily for 14 days starting on day 14 post tumor implantation measured on day 32; format: functional, organism-based
# Method in brief: (§4)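 BALB/c nude male mice (18–20 g) implanted subcutaneously in the right axilla with HCT116 cells. Dosing began once tumors exceeded 100 mm³ (day 14). Test agent given 10 mg/kg i.v. or 30 mg/kg i.p. daily for 14 days; 5-FU 15 mg/kg as reference. Vehicle 1% DMSO in sterile saline; 6 mice per treated group, 10 per control. Relative tumor volume and body weight tracked.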
# [16] = test system: HCT-116; test: Antitumor activity against human HCT116 cells xenografted in BALB/C nude mouse assessed as tumor growth inhibition at 30 mg/kg, ip once daily for 14 days starting on day 14 post tumor implantation measured on day 32; format: functional, organism-based; method in brief: as §4
# [17] = test system: HCT-116; test: Induction of apoptosis in human HCT116 cells assessed as activation of caspase 3/7 at 1.0 to 4.0 uM after 24 hrs by Caspase-Glo 3/7 assay
# [18] = test system: HCT-116; test: Induction of apoptosis in human HCT116 cells pretreated with Z-VAD-FMK pan-caspase inhibitor for 1 hr assessed as activation of caspase 3/7 at 1.0 to 4.0 uM after 24 hrs by Caspase-Glo 3/7 assay
SMILES,IC50 [1],IC50 [2],further results
Cc1cc2c(o1)-c1c(c3ccccc3c(=O)n1CCCCN(C)C)C(=O)C2=O,4.05 µM,2.47 µM,–
Cc1cccc2c3c(ccc12)-c1occ(CN(C)C)c1C(=O)C3=O.Cl,–,–,solubility at 24 h [3]: 8030 µg/mL
COC1C2=C(OC1(C)C)c1ccc3c(C)cccc3c1C(=O)C2=O (stereo not drawn),2.19 µM,2.02 µM,–
Cc1cc2c(o1)-c1c(c3ccccc3c(=O)n1CCCN1CCN(C)CC1)C(=O)C2=O,10.4 µM,3.52 µM,–
Cc1cccc2c3c(ccc12)C1=C(C(=O)C3=O)C(O)C(C)(C)O1 (stereo not drawn),1.63 µM,1.24 µM,solubility at 24 h [3]: 90 µg/mL; half-life at 0.1 µM [4]: 57.1 min; half-life at 0.1 µM [5]: 20.2 min; half-life at 0.1 µM [6]: 25.3 min; intrinsic clearance [7]: 36.8 mL/min/g; intrinsic clearance [8]: 104 mL/min/g; intrinsic clearance [9]: 83.1 mL/min/g
Cc1cccc2c3c(ccc12)C1=C(C(=O)C3=O)C(Nc2ccc(F)c([N+](=O)[O-])c2)C(C)(C)O1 (stereo not drawn),> 20 µM,> 20 µM,–
Cc1cc2c(o1)-c1nc(OCCCCCN(C)C)c3ccccc3c1C(=O)C2=O,15.3 µM,1.99 µM,–
Cc1cccc2c3c(ccc12)-c1occ(CN(CCO)CCO)c1C(=O)C3=O,1.64 µM,1.43 µM,–
Cc1cccc2c3c(ccc12)-c1occ(CO)c1C(=O)C3=O,3.22 µM,2.95 µM,–
Cc1cccc2c3c(ccc12)-c1occ(CN2CCC(CO)C2)c1C(=O)C3=O (stereo not drawn),1.27 µM,0.91 µM,–
Cc1cc2c(o1)-c1c(c3ccccc3c(=O)n1CCCN1CCCC1)C(=O)C2=O,3.4 µM,2.64 µM,–
CC[C@]1(O)C[C@H]2CN(CCc3c([nH]c4ccccc34)[C@@](C(=O)OC)(c3cc4c(cc3OC)N(C=O)[C@H]3[C@@](O)(C(=O)OC)[C@H](OC(C)=O)[C@]5(CC)C=CCN6CC[C@]43[C@@H]65)C2)C1 [VINCRISTINE],0.00072 µM,0.358 µM,–
CON(C)Cc1coc2c1C(=O)C(=O)c1c-2ccc2c(C)cccc12,8.12 µM,5.71 µM,–
Cc1cccc2c3c(ccc12)C1=C(CC(C)(C)O1)C(=O)C3=O,2.62 µM,2.37 µM,–
Cc1cc2c(o1)-c1c(c3ccccc3c(=O)n1CCCN1CCC(CCO)CC1)C(=O)C2=O,0.87 µM,1.49 µM,–
Cc1cc2c(o1)-c1c(c3ccccc3c(=O)n1CCO)C(=O)C2=O,> 20 µM,> 20 µM,–
Cc1cc2c(o1)-c1nc(OCCO)c3ccccc3c1C(=O)C2=O,> 20 µM,> 20 µM,–
Cc1cccc2c3c(ccc12)-c1occ(CN(CCCl)CCCl)c1C(=O)C3=O,9.43 µM,10.9 µM,–
Cc1cccc2c3c(ccc12)-c1occ(CN2CCOCC2)c1C(=O)C3=O,> 20 µM,> 20 µM,–
Cc1cc2c(o1)-c1c(c3ccccc3c(=O)n1CCCN(C)C)C(=O)C2=O,0.71 µM,0.92 µM,–

SMILES,IC50 [1],IC50 [2],further results
Cc1cc2c(o1)-c1c(c3ccccc3c(=O)n1CCCN1CCC(N3CCOCC3)CC1)C(=O)C2=O,0.34 µM,1.72 µM,–
Cc1cc2c(o1)-c1c(c3ccccc3c(=O)n1CCCCCN(C)C)C(=O)C2=O,13.8 µM,5.17 µM,–
Cc1cccc2c3c(ccc12)-c1occ(CN2CCC(O)CC2)c1C(=O)C3=O,1.54 µM,1.11 µM,–
Cc1cc2c(o1)-c1nc(OCCOCCN(C)C)c3ccccc3c1C(=O)C2=O,3.78 µM,1.65 µM,–
Cc1cccc2c3c(ccc12)-c1occ(CN2CCCC2)c1C(=O)C3=O,1.59 µM,1.79 µM,–
Cc1cccc2c3c(ccc12)-c1occ(CN2CCN(CCO)CC2)c1C(=O)C3=O,2.68 µM,4.41 µM,–
Cc1cccc2c3c(ccc12)-c1occ(CN(C)C)c1C(=O)C3=O,1.11 µM,0.51 µM,half-life at 0.1 µM [4]: 501 min; half-life at 0.1 µM [5]: 22.7 min; half-life at 0.1 µM [6]: 40.7 min; intrinsic clearance [7]: 4.19 mL/min/g; intrinsic clearance [8]: 92.7 mL/min/g; intrinsic clearance [9]: 51.6 mL/min/g
Cc1cccc2c3c(ccc12)-c1occ(CN2CCO[C@H](CO)C2)c1C(=O)C3=O,4.97 µM,2.41 µM,–
Cc1cc2c(o1)-c1c(c3ccccc3c(=O)n1CCCn1ccnc1)C(=O)C2=O,17.2 µM,10.1 µM,–
Cc1cccc2c3c(ccc12)-c1occ(CN2CC[C@H](N(C)C)C2)c1C(=O)C3=O,2.61 µM,1.7 µM,–
Cc1cc2c(o1)-c1nc(OCCCCN(C)C)c3ccccc3c1C(=O)C2=O,> 20 µM,> 20 µM,–
COc1ccc(OC)c(NC2C3=C(OC2(C)C)c2ccc4c(C)cccc4c2C(=O)C3=O)c1 (stereo not drawn),> 20 µM,> 20 µM,–
Cc1cccc2c3c(ccc12)-c1occ(CN2CCC(N(C)C)CC2)c1C(=O)C3=O,3.8 µM,3.82 µM,–
Cc1cc2c(o1)-c1c(c3ccccc3c(=O)n1CCCN1CCCCC1)C(=O)C2=O,1.12 µM,1.53 µM,–
CCN(CC)CCCn1c2c(c3ccccc3c1=O)C(=O)C(=O)c1cc(C)oc1-2,–,–,Activity [10]: Dose-dependent effect; Activity [11]: Dose-dependent effect; Activity [12]: Dose-dependent effect; Activity [13]: inactive; Activity [14]: inactive; TGI [15]: Active; TGI [16]: Active; Activity [17]: Active; Activity [18]: inactive
Cc1cccc2c3c(ccc12)-c1occ(CN2CCC(=O)CC2)c1C(=O)C3=O,9.71 µM,4.74 µM,–
Cc1cccc2c3c(ccc12)-c1occ(CN2CCN(C)CC2)c1C(=O)C3=O,5.22 µM,13.1 µM,–
CCN(CC)CCCn1c2c(c3ccccc3c1=O)C(=O)C(=O)c1cc(C)oc1-2.Cl,–,–,solubility at 24 h [3]: > 80000 µg/mL
Cc1cc2c(o1)-c1c(c3ccccc3c(=O)n1CCCN1CCOCC1)C(=O)C2=O,2.3 µM,1.56 µM,–
Cc1cccc2c3c(ccc12)-c1occ(CN(C)CCO)c1C(=O)C3=O,1.5 µM,1.02 µM,–
